Experimental data of several laboratories.
Compare with care: the assays were run in different laboratories.
Target: cAMP-dependent protein kinase catalytic subunit PRKX (PRKX, Homo sapiens, UniProt P51817)
Sequence (P51817 1-358, as in one of the studies): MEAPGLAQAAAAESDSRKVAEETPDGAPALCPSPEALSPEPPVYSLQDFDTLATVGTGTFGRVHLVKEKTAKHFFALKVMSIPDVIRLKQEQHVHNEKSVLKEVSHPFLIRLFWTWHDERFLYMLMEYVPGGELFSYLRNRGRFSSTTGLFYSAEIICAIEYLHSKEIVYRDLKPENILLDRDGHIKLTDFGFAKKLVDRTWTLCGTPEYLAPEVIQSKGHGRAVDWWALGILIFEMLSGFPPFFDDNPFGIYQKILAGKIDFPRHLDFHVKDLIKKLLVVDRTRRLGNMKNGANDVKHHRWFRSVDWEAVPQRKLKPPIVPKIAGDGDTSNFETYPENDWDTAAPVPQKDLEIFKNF

SMILES	test	conditions	measurement	value
Cc1nn(C)cc1-c1nc2c(N3CCN(Cc4ccc(Cl)cc4)CC3)c(Cl)cnc2[nH]1	binding, competition with immobilised ligand	1 µM	remaining binding	18%
Cn1cc(-c2cc(F)cc(N3CCn4c(cc5c4CCCC5)C3=O)c2CO)cc(Nc2ccc(N3CCN(C4COC4)CC3)cn2)c1=O	enzyme activity, inhibitor	0.1 µM	inhibition	17%
CC(C)(C)c1cc(C=C(C#N)C#N)cc(Br)c1O	enzyme activity, inhibitor	0.5 µM	remaining activity	102%
Cn1cncc1[C@@](O)(COc1ccc(C#N)cc1-c1ccc(OC(F)(F)F)cc1)c1ccc(C#N)cc1	cell-free assay, competition with immobilised ligand	1 µM	remaining binding	94%
Cn1cc(-c2cccc(N3CCc4c(sc5c4CC(C)(C)C5)C3=O)c2CO)cc(Nc2ccncn2)c1=O	enzyme activity, inhibitor	1 µM	inhibition	1%
O=c1[nH]c2ccccc2n1C1CCN(Cc2ccc(-c3[nH]c4cc5ncnc5cc4nc3-c3ccccc3)cc2)CC1	cell-free assay	0.5 µM	remaining signal	101%
Nc1ncc(-c2nc(N3CCOCC3)nc(N3CCOCC3)n2)c(C(F)F)n1	binding, competition with immobilised ligand	10 µM	remaining binding	90%
COc1ncccc1-c1cnn2ccc(N3CCN(C(=O)OC(C)C)CC3)nc12	binding, competition with immobilised ligand	1 µM	remaining binding	100%
COc1cc(Nc2ncc(F)c(Nc3ccc4c(n3)NC(=O)C(C)(C)O4)n2)cc(OC)c1OC	binding	10 µM	inhibition	0%
